ChEMBL document CHEMBL2169743, “Identification of novel 2-((1-(benzyl(2-hydroxy-2-phenylethyl)amino)-1-oxo-3-phenylpropan-2-yl)carbamoyl)benzoic acid analogues as BMP-2 stimulators” (J Med Chem, 2012)
Calls of active or inactive are those of the source. The rule behind the calls is not given here.

Experiments:
[1] = system: Calvarial osteoblast; assay: Osteogenic activity in Sprague-Dawley rat calvarial osteoblasts assessed as BMP-2 level at 1000 nM after 48 hrs by ELISA relative to control; type: functional
[2] = system: Calvarial osteoblast; assay: Osteogenic activity in Sprague-Dawley rat calvarial osteoblasts assessed as BMP-2 level at 100 nM after 48 hrs by ELISA relative to control; type: functional
[3] = system: Calvarial osteoblast; assay: Osteogenic activity in Sprague-Dawley rat calvarial osteoblasts assessed as BMP-2 level at 10 nM after 48 hrs by ELISA relative to control; type: functional
[4] = system: Calvarial osteoblast; assay: Osteogenic activity in Sprague-Dawley rat calvarial osteoblasts assessed as BMP-2 level at 1 nM after 48 hrs by ELISA relative to control; type: functional
[5] = system: Calvarial osteoblast; assay: Osteogenic activity in Sprague-Dawley rat calvarial osteoblasts assessed as BMP-2 level at 0.1 nM after 48 hrs by ELISA relative to control; type: functional
[6] = system: Calvarial osteoblast; assay: Osteogenic activity in Sprague-Dawley rat calvarial osteoblasts assessed as BMP-2 mRNA expression at 0.1 to 1000 nM after 48 hrs by qPCR analysis relative to control; type: functional, cell-based
[7] = system: MC3T3-E1; assay: Inhibition of 20S proteasome in mouse MC3T3-E1 cells at 100 nM after 48 hrs by Bradford assay; type: cell-based
Summary of the method: (§1)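 MC3T3-E1 cells seeded at 2 × 10⁶/well and treated for 48 h. Lysed in HEPES pH 7.5/EDTA/NaCl/1% Triton X-100 on ice; protein measured by Bradford. 10 μg lysate incubated with fluorogenic 20S proteasome substrate for 1 h at 37 °C in the dark, fluorescence read at 380/460 nm. Lactacystin 25 μM as reference. Mean ± SEM, three independent experiments.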

[8] = system: MC3T3-E1; assay: Inhibition of 20S proteasome in mouse MC3T3-E1 cells after 48 hrs by Bradford assay; type: cell-based; summary of the method: as §1
[9] = system: Rattus norvegicus; assay: Toxicity in Sprague-Dawley rat assessed as effect on cuspid valve BMP-7 mRNA expression at 1 to 5 mg/kg/day after 2 weeks by qPCR analysis relative to vehicle-treated control; type: organism-based; conditions: in vivo, 336 h
[10] = system: Rattus norvegicus; assay: Toxicity in Sprague-Dawley rat assessed as effect on cuspid valve BMP-4 mRNA expression at 1 to 5 mg/kg/day after 2 weeks by qPCR analysis relative to vehicle-treated control; type: organism-based; conditions: in vivo, 336 h
[11] = system: Rattus norvegicus; assay: Toxicity in Sprague-Dawley rat assessed as effect on cuspid valve BMP-2 mRNA expression at 1 to 5 mg/kg/day after 2 weeks by qPCR analysis relative to vehicle-treated control; type: organism-based; conditions: in vivo, 336 h
[12] = system: Rattus norvegicus; assay: Toxicity in Sprague-Dawley rat assessed as effect on aorta BMP-7 mRNA expression at 1 to 5 mg/kg/day after 2 weeks by qPCR analysis relative to vehicle-treated control; type: organism-based; conditions: in vivo, 336 h
[13] = system: Rattus norvegicus; assay: Toxicity in Sprague-Dawley rat assessed as effect on aorta BMP-4 mRNA expression at 1 to 5 mg/kg/day after 2 weeks by qPCR analysis relative to vehicle-treated control; type: organism-based; conditions: in vivo, 336 h
[14] = system: Rattus norvegicus; assay: Toxicity in Sprague-Dawley rat assessed as effect on aorta BMP-2 mRNA expression at 1 to 5 mg/kg/day after 2 weeks by qPCR analysis relative to vehicle-treated control; type: organism-based; conditions: in vivo, 336 h
[15] = system: Rattus norvegicus; assay: Osteogenic activity in Sprague-Dawley rat femur drill-hole fracture model assessed as decrease in structure model index at 1 to 5 mg/kg/day after 2 weeks by micro-CT method relative to vehicle-treated control; type: functional, organism-based
Summary of the method: (§2)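 Same rat femoral drill-hole model: 10 rats/group, 1.0 or 5.0 mg·kg⁻¹·day⁻¹ or gum acacia vehicle for 2 weeks starting the day after injury. Femurs taken at autopsy; μCT of the drill-hole gives BV/TV, Tb.N, Tb.Th, Tb.Sp, Conn.Dens and SMI. Mean ± SEM.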

[16] = system: Rattus norvegicus; assay: Osteogenic activity in Sprague-Dawley rat femur drill-hole fracture model assessed as decrease in trabecular spacing at 1 to 5 mg/kg/day after 2 weeks by micro-CT method relative to vehicle-treated control; type: functional, organism-based; summary of the method: as §2
[17] = system: Rattus norvegicus; assay: Osteogenic activity in Sprague-Dawley rat femur drill-hole fracture model assessed as increase in connection density at 1 to 5 mg/kg/day after 2 weeks by micro-CT method relative to vehicle-treated control; type: functional, organism-based; summary of the method: as §2
[18] = system: Rattus norvegicus; assay: Osteogenic activity in Sprague-Dawley rat femur drill-hole fracture model assessed as increase in trabecular thickness at 1 to 5 mg/kg/day after 2 weeks by micro-CT method relative to vehicle-treated control; type: functional, organism-based; summary of the method: as §2
[19] = system: Rattus norvegicus; assay: Osteogenic activity in Sprague-Dawley rat femur drill-hole fracture model assessed as increase in trabecular number at 1 to 5 mg/kg/day after 2 weeks by micro-CT method relative to vehicle-treated control; type: functional, organism-based; summary of the method: as §2
[20] = system: Rattus norvegicus; assay: Osteogenic activity in Sprague-Dawley rat femur drill-hole fracture model assessed as increase in bone volume/trabecular volume at 1 to 5 mg/kg/day after 2 weeks by micro-CT method relative to vehicle-treated control; type: functional, organism-based; summary of the method: as §2
[21] = system: Rattus norvegicus; assay: Osteogenic activity in Sprague-Dawley rat femur drill-hole fracture model assessed as bone formation at 5 mg/kg/day after 2 weeks by calcein labeling-based confocal microscopy relative to vehicle-treated control; type: functional
Summary of the method: (§3)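 Bilateral femoral diaphysis drill-hole (0.8 mm bit, 2 cm above knee) in rats, 10 per group. Daily dosing at 1.0 or 5.0 mg·kg⁻¹·day⁻¹, or gum acacia/water vehicle, from the day after injury for 2 weeks. Calcein 20 mg/kg i.p. given 2 days before autopsy. Acrylic-embedded 50 μm sections imaged by confocal microscopy; calcein intensity quantified. Mean ± SEM.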

[22] = system: Rattus norvegicus; assay: Osteogenic activity in Sprague-Dawley rat femur drill-hole fracture model assessed as bone formation at 1 mg/kg/day after 2 weeks by calcein labeling-based confocal microscopy relative to vehicle-treated control; type: functional; summary of the method: as §3
[23] = organism: Rattus norvegicus; assay: Osteogenic activity in Sprague-Dawley rat femur drill-hole fracture model assessed as increase in osteoblast formation after 2 weeks by calcein labeling-based confocal microscopy relative to vehicle-treated control; type: functional, organism-based; summary of the method: as §3
[24] = organism: Rattus norvegicus; assay: Osteogenic activity in Sprague-Dawley rat femur drill-hole fracture model assessed as increase in callus regeneration after 2 weeks by calcein labeling-based confocal microscopy relative to vehicle-treated control; type: functional, organism-based; summary of the method: as §3
[25] = organism: Rattus norvegicus; assay: Osteogenic activity in Sprague-Dawley rat femur drill-hole fracture model assessed as increase in osteoblast recruitment after 2 weeks by calcein labeling-based confocal microscopy relative to vehicle-treated control; type: functional, organism-based; summary of the method: as §3
[26] = system: Calvarial osteoblast; assay: Induction of […] mRNA expression in Sprague-Dawley rat calvarial osteoblasts at 10 nM after 72 hrs by qPCR analysis in presence of noggin; type: functional, cell-based
Summary of the method: (§4)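 Rat calvarial osteoblasts treated for 72 h with 10 nM compound, 100 ng/mL BMP-2 and 50 ng/mL noggin, alone or combined. Runx-2 and osteocalcin mRNA measured by qPCR. Data are mean ± SEM from three independent experiments.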

[27] = system: Calvarial osteoblast; assay: Induction of Runx-2 mRNA expression in Sprague-Dawley rat calvarial osteoblasts at 10 nM after 72 hrs by qPCR analysis in presence of noggin; type: functional, cell-based; summary of the method: as §4
[28] = system: Calvarial osteoblast; assay: Induction of type 1 collagen mRNA expression in Sprague-Dawley rat calvarial osteoblasts at 10 nM by qPCR analysis; type: functional, cell-based; conditions: TDE = time-dependent effect
Summary of the method: (§5)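 Primary calvarial osteoblasts from pooled 1–2-day-old Sprague–Dawley rat pups (both sexes), released by sequential Dispase/collagenase P digestion at 37 °C. Cells kept in osteoblast differentiation medium with 10 nM compound or vehicle and sampled at several time points (24 h up to 72 h) for qPCR. Results given as fold change, mean ± SEM, triplicate.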

[29] = system: Calvarial osteoblast; assay: Induction of […] mRNA expression in Sprague-Dawley rat calvarial osteoblasts at 10 nM by qPCR analysis; type: functional, cell-based; conditions: TDE = time-dependent effect; summary of the method: as §5
[30] = system: Calvarial osteoblast; assay: Induction of BMP-2 mRNA expression in Sprague-Dawley rat calvarial osteoblasts at 10 nM by qPCR analysis; type: functional, cell-based; conditions: TDE = time-dependent effect; summary of the method: as §5
[31] = system: Calvarial osteoblast; assay: Induction of Runx mRNA expression in Sprague-Dawley rat calvarial osteoblasts at 10 nM by qPCR analysis; type: functional, cell-based; conditions: TDE = time-dependent effect; summary of the method: as §5
[32] = system: Calvarial osteoblast; assay: Induction of mineralization in Sprague-Dawley rat calvarial osteoblasts assessed as increase of mineralized nodule formation at 10 nM after 21 days by Alizarin Red S staining relative to vehicle-treated control; type: functional, cell-based
Summary of the method: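 Rat calvarial osteoblasts grown to 80% confluence, then plated at 25 000 cells/well in differentiation medium (growth medium plus 50 μg/mL ascorbic acid and […]) with 10 nM compound or vehicle. Medium changed every other day for 21 days. Cells fixed in 4% paraformaldehyde and stained with 40 mM Alizarin Red S (pH 4.5). Dye extracted with 10% acetic acid at 85 °C, neutralized, OD 405 nm read.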

## CC(=O)OC(CNC(=O)C(Cc1ccccc1)NC(=O)c1ccccc1C(=O)O)c1ccccc1 (stereo not drawn)
[1]
  Activity: 103%
[2]
  Activity: 96.03%
[3]
  Activity: 98.33%
[4]
  Activity: 98.67%
[5]
  Activity: 106%

## CC(=O)OC(CN(Cc1ccccc1)C(=O)C(Cc1ccccc1)NC(=O)c1ccccc1C(=O)O)c1ccccc1 (stereo not drawn)
[1]
  Activity: 100.6%
[2]
  Activity: 98.76%
[3]
  Activity: 83.45%
[4]
  Activity: 89.49%
[5]
  Activity: 88.7%

## Cc1ccc(S(=O)(=O)OC(CNC(=O)C(Cc2ccccc2)NC(=O)c2ccccc2C(=O)O)c2ccccc2)cc1 (stereo not drawn)
[1]
  Activity: 104%
[2]
  Activity: 114.88%
[3]
  Activity: 111.78%
[4]
  Activity: 131.75%
[5]
  Activity: 119%

## N#CC(CN(Cc1ccccc1)C(=O)C(Cc1ccccc1)NC(=O)c1ccccc1C(=O)O)c1ccccc1 (stereo not drawn)
[1]
  Activity: 92.6%
[2]
  Activity: 96.69%
[3]
  Activity: 89.28%
[4]
  Activity: 97.35%
[5]
  Activity: 83.6%

## Cc1ccc(S(=O)(=O)OC(CN(Cc2ccccc2)C(=O)C(Cc2ccccc2)NC(=O)c2ccccc2C(=O)O)c2ccccc2)cc1 (stereo not drawn)
[1]
  Activity: 111%
[2]
  Activity: 98.7%
[3]
  Activity: 109.39%
[4]
  Activity: 141.67%
[5]
  Activity: 122%

## O=C(O)c1ccccc1C(=O)NC(Cc1ccccc1)C(=O)NCC(OCc1ccccc1)c1ccccc1 (stereo not drawn)
[1]
  Activity: 93.6%
[2]
  Activity: 117.2%
[3]
  Activity: 101.32%
[4]
  Activity: 107.27%
[5]
  Activity: 87.8%

## O=C(O)c1ccccc1C(=O)NC(Cc1ccccc1)C(=O)NCCc1ccccc1 (stereo not drawn)
[6]
  Activity: Active
[1]
  Activity: 132%
[2]
  Activity: 166.11%
[3]
  Activity: 114.24%
[4]
  Activity: 122.8%
[5]
  Activity: 111%

## O=C(O)c1ccccc1C(=O)NC(Cc1ccccc1)C(=O)N(Cc1ccccc1)CC(OCc1ccccc1)c1ccccc1 (stereo not drawn)
[1]
  Activity: 92.6%
[2]
  Activity: 103.27%
[3]
  Activity: 98.34%
[4]
  Activity: 100.66%
[5]
  Activity: 89.8%

## O=C(OC(CN(Cc1ccccc1)C(=O)C(Cc1ccccc1)NC(=O)c1ccccc1C(=O)O)c1ccccc1)c1ccccc1 (stereo not drawn)
[1]
  Activity: 112%
[2]
  Activity: 103.15%
[3]
  Activity: 103.15%
[4]
  Activity: 107.69%
[5]
  Activity: 98.4%

## O=C(O)c1ccccc1C(=O)NC(Cc1ccccc1)C(=O)N(Cc1ccccc1)CC(O)c1ccccc1 (stereo not drawn)
[7]
  inhibition: inactive
[8]
  inhibition: Dose-dependent effect
[9]
  Activity: Non-toxic
[10]
  Activity: Non-toxic
[11]
  Activity: Non-toxic
[12]
  Activity: Non-toxic
[13]
  Activity: Non-toxic
[14]
  Activity: Non-toxic
[15]
  Activity: Active
[16]
  Activity: Active
[17]
  Activity: Active
[18]
  Activity: Active
[19]
  Activity: Active
[20]
  Activity: Active
[21]
  fold change (FC): 3.12
[22]
  fold change (FC): 2.16
[23]
  Activity: Dose-dependent effect
[24]
  Activity: Dose-dependent effect
[25]
  Activity: Dose-dependent effect
[26]
  Activity: inactive
[27]
  Activity: inactive
[28]
  Activity: tde
[29]
  Activity: tde
[30]
  Activity: tde
[31]
  Activity: tde
[32]
  Activity: Active
[6]
  Activity: Active
[1]
  Activity: 133%
[2]
  Activity: 137.2%
[3]
  Activity: 155.6%
[4]
  Activity: 159.5%
[5]
  Activity: 140%
